HSF1 inhib = HSF1 inhibitors in luciferase reporter cells, primary screen, cell-based, NIH3T3, luminescence. NIH3T3-HGL HSE-luciferase, MG132-induced, luminescence 8 h; active compounds read low. activity change, negative = inhibition, % at 7.5 µM (by protocol). actives 0.77% (n = 300,000);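 active = more than half of replicate wells show activity change below -50%, luminescence cut by over half; inconclusive = some wells, but at most half, below -50%; inactive = no replicate well below -50%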;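 note: luciferase reports HSF-1 transcriptional activity via heat shock element; 0% = median of DMSO wells and -100% = zero luminescence signal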
HKDC1 inh = HKDC1 hexokinase inhibitors, primary screen, biochemical, fluorescence, uHTS. inhibition, % at 20 µM. actives 0.16% (n = 340,000). Q2TB90. recombinant HKDC1, G6PDH/diaphorase resazurin coupled fluorescence;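 active = inhibition above about 35% when tested at 20 µM, limit read from the data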;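 note: plate controls were DMSO wells with enzyme for no effect and DMSO wells lacking enzyme for full effect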
Target sequence (Q2TB90 whole entry, looked up): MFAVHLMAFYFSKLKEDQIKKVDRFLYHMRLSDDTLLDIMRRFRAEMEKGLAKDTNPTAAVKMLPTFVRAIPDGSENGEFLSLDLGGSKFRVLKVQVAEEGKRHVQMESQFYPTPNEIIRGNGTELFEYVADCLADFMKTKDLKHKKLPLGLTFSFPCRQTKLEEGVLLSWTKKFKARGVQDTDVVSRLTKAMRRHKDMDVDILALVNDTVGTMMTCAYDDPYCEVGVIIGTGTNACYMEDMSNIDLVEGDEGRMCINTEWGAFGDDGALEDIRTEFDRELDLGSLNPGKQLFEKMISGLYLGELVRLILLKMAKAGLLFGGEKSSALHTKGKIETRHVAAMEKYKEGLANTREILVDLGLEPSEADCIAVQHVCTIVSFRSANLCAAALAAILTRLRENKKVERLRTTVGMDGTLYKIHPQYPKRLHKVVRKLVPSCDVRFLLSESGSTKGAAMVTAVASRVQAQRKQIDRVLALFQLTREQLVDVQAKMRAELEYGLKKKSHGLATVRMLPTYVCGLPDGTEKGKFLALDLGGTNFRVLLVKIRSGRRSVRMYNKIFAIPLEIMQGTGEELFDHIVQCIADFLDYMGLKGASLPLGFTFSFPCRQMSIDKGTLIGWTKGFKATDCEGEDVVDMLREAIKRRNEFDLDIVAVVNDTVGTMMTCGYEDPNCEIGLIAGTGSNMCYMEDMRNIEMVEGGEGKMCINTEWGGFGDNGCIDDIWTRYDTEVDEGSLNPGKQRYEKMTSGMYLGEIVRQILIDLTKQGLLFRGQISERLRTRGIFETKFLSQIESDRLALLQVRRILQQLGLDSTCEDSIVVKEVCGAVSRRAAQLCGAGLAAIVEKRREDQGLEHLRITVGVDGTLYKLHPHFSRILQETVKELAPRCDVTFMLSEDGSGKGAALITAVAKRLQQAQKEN
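Assay system – recombinant HKDC1 (HK5) hexokinase enzyme, produced in-house · Input – HKDC1 at 5 µg/mL · Reagent – glucose plus 1 mM ATP as hexokinase substrates · Timing – 90 min reaction incubation at room temperature, dark · Measured by – G6PDH/diaphorase-coupled fluorescence, 1 mM NADP, 100 µM resazurin, 525/613 nm · Benchmarks – DMSO-enzyme wells negative, buffer-substituted wells positive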
HSP90 refold inh = HSP90 inhibitors, primary screen, cell lysate, luminescence; Rabbit reticulocyte lysate, luciferase refolding luminescence, 3 h; Heat shock protein HSP 90 (rabbit reticulocyte lysate; luciferase refolding); inhibition, % at 5.6 µM; actives 0.91% (n = 290,000);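 active = inhibition above the screen-wide mean plus 3 SD, computed separately per campaign, cut at about 16% in these data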;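 note: 0% = DMSO wells and 100% = 60 µM geldanamycin wells; inhibitors lower the luminescence because luciferase stays unfolded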
HSF1 activator = HSF-1 activators, primary screen, NIH3T3-HGL cells, MG132 stress, luminescence, single point; NIH3T3-HGL HSF-1 luciferase reporter, 8 h; 100% = twice DMSO control signal; actives 1.7% (n = 300,000); activation, % at 9 µM;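 active = mean replicate activation of at least 50% with a set share of replicates each reaching 50%; inconclusive = only one of those two conditions met; inactive = mean below 50% and too few replicates reaching it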;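 note: 0% = median of the neutral control wells and 100% = twice that signal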
Hsp70 activator = Hsp70 transcriptional activators, primary screen, cell-based, HeLa, Hsp70 promoter luciferase, luminescence, 10 µM. HeLa Hsp70 promoter luciferase reporter; scaled: vehicle 0, proteasome-inhibitor control 100%. activation, % at 10 µM. actives 0.04% (n = 200,000);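 active = activation above the mean across all tested compounds plus 3 SD, cutoff set per campaign, cut at about 5.5% in these data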;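 note: 100% = MG132 at 30 µM as the positive control and 0% = DMSO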
Tb hexokinase = Trypanosoma brucei hexokinase 1 inhibitors, primary screen, biochemical, G6PDH-coupled NADH absorbance, MLSCN library | inhibition, % at 10 µM | recombinant TbHK1, G6PDH-coupled NADH A340 | hexokinase 1 [Trypanosoma brucei] | actives 0.11% (n = 220,000);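 active = inhibition of 50% or more in the single-dose primary screen; inactive = inhibition below 50%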
G6PDH ctr = Leuconostoc G6PDH inhibition, confirmation, counter-screen for TbHK1 inhibitor project, biochemical, DPI cherry-picked compounds, single concentration. shares compounds with Tb hexokinase. purified G6PDH, NADH absorbance, 1 h. inhibition, % at 10 µM. actives 7% (n = 210). AID 2516, 2010;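 active = at least 50% inhibition in the glucose-6-phosphate dehydrogenase coupled counterscreen; inconclusive = no clear call, values can overlap the other calls; inactive = inhibition below 50%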
TbHK1 rescreen = TbHK1 inhibitor retest, confirmation, biochemical, DPI cherry-picked primary actives; shares compounds with Tb hexokinase; recombinant TbHK1, G6PDH-coupled NADH A340 absorbance; inhibition, % at 10 µM; actives 10% (n = 210);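 active = inhibition of at least 50% in both of the two screening runs; inconclusive = at least 50% in one run, below 50% in the other; inactive = inhibition below 50% in both runs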;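 note: 0% and 100% set by the maximum and minimum signal control wells on each plate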
The depositor's hits bear a star; ? = inconclusive; · = not tested or not shown. Compounds with a hit are over-represented: about 3.1% of the library has one in this group of screens.

SMILES	HSF1 inhib	HKDC1 inh	HSP90 refold inh	HSF1 activator	Hsp70 activator	Tb hexokinase	G6PDH ctr	TbHK1 rescreen
Cc1c(C(=O)OCC(=O)N(C)Cc2ccc(Cl)cc2)oc2ccccc12	·	0.7	·	·	·	·	·	·
CCCCn1c(N)c(N(CCOC)C(=O)CC(NC(=O)c2ccccc2Cl)c2ccccc2)c(=O)[nH]c1=O (configuration not stated)	·	-0.2	·	·	·	·	·	·
O=C(Nc1c[nH]c(=O)[nH]c1=O)c1ccc2c(c1)C(=O)N(c1cccc([N+](=O)[O-])c1)C2=O	2.2	-5.1	2.3	9.4	·	56.0*	83.6*	69.5*
O=C(CNC(=O)c1ccc2c(=O)n3c(nc2c1)CCC3)Nc1ccc(F)c(F)c1	-5.6	-1.1	·	-21.7	·	·	·	·
CCOc1ccc(C2C(=O)N(C3CCCCC3)CC(=O)N2CC2CCCO2)cc1OC (configuration not stated)	2.1	-3.6	1.9	-3.1	-0.1	0.4	·	·
CCCCCC(C(=O)O)C(C)CC(=O)NC1CCCCC1 (configuration not stated)	-6.1	-2.4	0.5	-24.5	0.1	63.1*	-19.9	-6.7
COc1ccc(CCNC(=S)NC(=O)c2cccc([N+](=O)[O-])c2)cc1OC	-11.4	0.5	4.2	-25.2	·	·	·	·
COc1ccccc1OCc1nc2ccccc2n1C	6.8	-3.0	0.6	34.0	·	·	·	·
CCOC(=O)NC(NC(=O)OCC)C(=O)c1ccccc1	-4.8	4.4	-2.2	-15.7	0.0	64.9*	-5.1	-0.7
O=C(Nc1nccs1)c1ccc(COc2ccc(F)cc2)o1	24.3	-4.7	3.9	?	-0.4	-5.7	·	·
Cc1cccc(C(=O)NC(=S)NNC(=O)Cc2ccccc2)c1	5.0	-6.8	4.7	10.1	-0.4	67.0*	-13.8	-3.0
CSc1nc2n(n1)C(c1cc(Br)ccc1F)C(C(=O)N(C)C)=C(C)N2 (configuration not stated)	-5.9	-10.6	-3.6	13.9	0.0	63.1*	-6.5	-6.7
O=C1CSC(c2cccc([N+](=O)[O-])c2)N1CCc1ccccc1 (configuration not stated)	5.9	-0.4	3.3	4.0	·	·	·	·
Cc1ccc(C(=O)NC2CC3CCCC(C2)N3C(=O)NC2CCCCC2)cc1 (configuration not stated)	-0.8	·	1.9	-5.9	-0.2	-2.7	·	·
COc1cc(OC)cc(C(=O)NC2CCN(CC(=O)Nc3cccc4ccccc34)CC2)c1	-6.8	-6.0	2.6	-28.2	0.0	52.9*	-39.1	-8.4
CC(C(=O)N1CCCC1)N(C)CC(=O)Nc1cccc(F)c1 (configuration not stated)	·	-0.4	·	·	·	·	·	·
CC1(OC(=O)C2CCCC2)C(=O)C=C2C=C(c3ccsc3)N(CC3CC3)C=C2C1=O (configuration not stated)	-6.1	21.1	·	-3.2	·	-33.0	·	·
O=C1CSC(=S)N1/N=C/c1ccc(O)c(O)c1O	-11.0	21.4	-2.0	-11.4	·	50.3*	-48.6	34.6
OCC1N=C(c2ccccn2)OC1c1ccccc1 (configuration not stated)	-3.9	4.1	4.4	-5.3	0.2	56.3*	0.5	-0.3
O=C(CN1CCN(Cc2ccccc2)CC1)N1CCCc2c1c(=O)oc1ccc(O)cc21	7.9	2.7	-0.8	24.1	-0.1	54.1*	8.2	-26.0
CC(C)(C)c1ccc2c(c1)OC(C(=O)N/N=C\c1ccncc1)CO2 (configuration not stated)	2.5	1.2	5.1	-2.3	·	-10.3	·	·
Cc1cc(C(=O)NNS(=O)(=O)c2ccc(C(C)(C)C)cc2)nn1C(C)(C)C	5.0	4.6	1.8	8.8	·	52.4*	-6.4	3.5
